Common to all, as to assay type: functional, cell-based
Assay [1] in a line: TNF-alpha release is determined to know human (JN.24 cloned) V gamma-2 V delta-2 T cell stimulation. In short, it runs like this:
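JN.24 CD4+ clone, 1×10^5 cells/well, cultured in duplicate or triplicate with half-log antigen dilutions and 1×10^5 glutaraldehyde-fixed (0.05%) CP.EBV B cells as APC (1:1). Supernatants collected after 18 h; TNF-α quantified by sandwich ELISA against a TNF-α standard curve; EC50 from dose response.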

Assay [2] is described as follows: Proliferation of human (JN.24 cloned) V gamma-2 V delta-2 T cell. The gist of the method:
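JN.24 CD4+ clone, 1×10^5 cells/well, stimulated in duplicate or triplicate with half-log dilutions of antigen plus 1×10^5 CP.EBV B cells fixed with 0.05% glutaraldehyde (1:1). Supernatant removed at 18 h, then cultures pulsed with 1 µCi 3H-thymidine and harvested 16–18 h later; mean proliferation gives EC50.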

Assay [3] is described as follows: Proliferation of human (12g12 cloned) V gamma-2 V delta-2 T cell. In short, it runs like this: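 Clone 12G12 at 1×10^5 cells/well with 1×10^5 fixed Va2 fibrosarcoma cells as APC (1:1), exposed in duplicate or triplicate to half-log antigen dilutions. After 18 h supernatant removal, 1 µCi 3H-thymidine pulse; harvest 16–18 h later; EC50 from mean proliferation.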

Assay [4] in a line: TNF-alpha release is determined to know human (12g12 cloned) V gamma-2 V delta-2 T cell stimulation. In short, it runs like this:
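12G12 cells (1×10^5/well) cocultured 1:1 with glutaraldehyde-fixed Va2 transformed fibrosarcoma cells as APC and half-log antigen dilutions, in duplicate or triplicate. Supernatant taken at 18 h, TNF-α measured by sandwich ELISA against a standard curve; EC50 from dose response.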

Each structure is given as a SMILES string. Several values for one entry are separate records, joined by “and”; a condition that tells them apart may be missing. Equal values may be shown once.

Regarding `O=P(O)(O)OP(=O)(O)OCC[C@@H](O)CBr`, the EC50 was 500 nM in assay [1] (Homo sapiens, T-cell) and 1200 nM in assay [2] (Homo sapiens, T-cell).

Regarding `O=P(O)(O)OP(=O)(O)OCC[C@H](O)CBr`, the EC50 was determined as 2000 nM in assay [1] (Homo sapiens, T-cell) and 4000 nM in assay [2] (Homo sapiens, T-cell).

As for `C[C@@](O)(CBr)CCOP(=O)(O)OP(=O)(O)O`, the 50% effective concentration (EC50) in assay [3] (Homo sapiens, T-cell) stood at 0.9 nM; in assay [3] (t-cell), 0.8 nM; in assay [4] (Homo sapiens, T-cell) it was 9 nM; in assay [4] (t-cell) it was 8 nM.

As to `C[C@@]1(CCOP(=O)(O)OP(=O)(O)O)CO1`, the EC50 was 1 nM in assay [3] (Homo sapiens, T-cell); 1 nM in assay [3] (t-cell); 1.3 nM and 3.7 nM in assay [4] (t-cell); 1.4 nM and 3.1 nM and 1.3 nM in assay [2] (t-cell).

On to `C[C@](O)(CBr)CCOP(=O)(O)OP(=O)(O)O`, for which the EC50 was 1.4 nM and 0.5 nM in assay [3] (t-cell); 5 nM in assay [4] (Homo sapiens, T-cell); 4 nM in assay [4] (t-cell); 170 nM in assay [2] (Homo sapiens, T-cell); 120 nM and 110 nM and 85 nM in assay [2] (t-cell).

`O=P(O)(O)OP(=O)(O)OCC[C@@H]1CO1`: the EC50 in assay [1] (Homo sapiens, T-cell) was over 100000 nM; in assay [2] (Homo sapiens, T-cell), over 100000 nM.

In the case of `O=P(O)(O)OP(=O)(O)OCC[C@H]1CO1`, the concentration giving a half-maximal response (EC50) in assay [1] (Homo sapiens, T-cell) was over 100000 nM; in assay [2] (Homo sapiens, T-cell) it was over 100000 nM.

As to `CC1(CCOP(=O)(O)OP(=O)(O)O)CO1` (single isomer, unassigned), the half-maximal effective concentration (EC50) in assay [3] (Homo sapiens, T-cell) was 0.5 nM; in assay [3] (t-cell), 0.6 nM; in assay [4] (t-cell), 8 nM and 3 nM; in assay [1] (t-cell), 2900 nM and 350 nM and 1100 nM.

Broadly, the EC50 is the concentration at which the effect is half-maximal. High values mean a need for much substance, low ones an effect from little substance.

Values taken from ChEMBL document CHEMBL1137030, “Synthesis of chiral phosphoantigens and their activity in gamma delta T cell stimulation” (Bioorg Med Chem Lett, 2004).
